Results on 5 compounds are retold here after paper PMC9401589 (Chembiochem, 2022).

One series relates to A. variabilis. Kind of series: Uptake assay: decrease of compound in supernatant of A. variabilis cultures. The series is classed as cell-based, Anabaena variabilis. To be noted: 250 μM applied; for change of compound amount in supernatant: over 48 h.
Series [1] has as its system Anabaena variabilis ATCC 29413. The series can be described thus: Bioactivity assay: growth of A. variabilis in presence of compound. The settings on record: for growth inhibition / bioactivity towards A. variabilis: 4 days of cultivation; for cell density (chlorophyll a content) compared to control: 250 μM, four-day cultivation; for concentration at which an effect on growth was visible: after 4 days of cultivation, tested 5-250 µM. The series is classed as cell-based. An outline of the steps:
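A. variabilis cultured in suspension with test compound at 250 μM for four days. Chlorophyll a content was then measured as the indicator of cell density and compared with untreated control cultures. Cultures were also inspected visually for growth.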

Series [2] deals with DAHP accumulation in A. variabilis cells. Kind of series: DAHP accumulation in treated A. variabilis cells. The series is classed as cell-based, Anabaena variabilis. The settings on record: 250 μM, after 5 h of cultivation. An outline of the steps: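 Anabaena variabilis cells were cultivated for 5 h with 250 μM test compound, alongside untreated control cells. Treated cells were then examined for intracellular DAHP accumulation as an in vivo sign of DHQS inhibition in the shikimate pathway.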

A further series concerns A. thaliana seedlings. The series can be described thus: Seedling growth of A. thaliana. Type of series: in vivo, Arabidopsis thaliana. To be noted: 7 days after germination, compared to control. In short, it runs like this: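 A. thaliana seedlings were grown with or without test compound and scored 7 days after germination for seedling morphology and root length (n≥18 seedlings). Each treatment was compared with the control by unpaired t-test.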

The nature of series [3]: Quantification of compound in plant material via GC-MS. Type of series: in vivo, Arabidopsis thaliana.
Series [4] concerns the target T1, dehydroquinate synthase of Arabidopsis thaliana (AtDHQS) (Arabidopsis thaliana, UniProt Q8VYV7).
T1 sequence (Q8VYV7 59-442): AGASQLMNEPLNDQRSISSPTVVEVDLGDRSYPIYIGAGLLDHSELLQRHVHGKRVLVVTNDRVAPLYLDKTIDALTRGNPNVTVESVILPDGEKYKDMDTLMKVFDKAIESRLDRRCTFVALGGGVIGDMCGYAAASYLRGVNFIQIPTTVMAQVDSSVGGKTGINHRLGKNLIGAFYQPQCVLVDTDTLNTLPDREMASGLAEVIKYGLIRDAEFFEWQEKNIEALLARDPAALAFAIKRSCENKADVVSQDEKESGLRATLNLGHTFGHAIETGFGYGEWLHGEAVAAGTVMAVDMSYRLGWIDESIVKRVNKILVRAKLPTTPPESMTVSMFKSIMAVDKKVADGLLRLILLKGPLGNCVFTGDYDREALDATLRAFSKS
The series can be described thus: DHQS activity assay. The series is classed as biochemical.

The next series concerns fish. To be noted: fish ref 2, 4; cited from earlier work.
Series [5] concerns the target T2, DHQS from A. variabilis (AvDHQS) (Trichormus variabilis, UniProt Q3M4V2).
T2 sequence (Q3M4V2 1-363): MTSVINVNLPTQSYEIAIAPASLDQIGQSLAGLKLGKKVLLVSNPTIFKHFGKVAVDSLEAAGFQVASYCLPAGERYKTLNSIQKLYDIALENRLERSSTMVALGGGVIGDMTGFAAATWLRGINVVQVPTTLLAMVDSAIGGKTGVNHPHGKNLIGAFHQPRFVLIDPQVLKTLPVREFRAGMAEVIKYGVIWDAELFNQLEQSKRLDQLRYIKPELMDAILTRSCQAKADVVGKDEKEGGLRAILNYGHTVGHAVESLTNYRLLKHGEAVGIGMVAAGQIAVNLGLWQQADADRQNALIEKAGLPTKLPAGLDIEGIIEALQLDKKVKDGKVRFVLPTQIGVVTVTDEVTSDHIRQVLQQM
Kind of series: DHQS activity assay with A. variabilis enzyme. Type of series: biochemical, Anabaena variabilis.

By pIC50 is commonly meant the negative decadic logarithm of the IC50, by convention in mol/L. A low value points to a large IC50.

Structures are written as SMILES. pIC50: −log10 of the molar value. “Also recorded” adds a separate entry of the source. Read-outs that look alike come from different tables or passages of the source. Bounds are passed on as bounds.

Consider `C[C@@H](O)[C@H](F)[C@@H](O)[C@H](O)C(=O)CO` [5,7dd5FIh (3)], for which the “change of compound amount in supernatant” value in the series with A. variabilis is given as “depletion”. In series [1], the “growth inhibition / bioactivity towards A. variabilis” value is given as “nor in growth inhibition”. Moreover, the “DAHP accumulation” value in series [2] is “only very small amounts; also recorded: neither result in DAHP accumulation”. Moreover, the “effect on seedling growth / root length” value with A. thaliana seedlings is “no statistical significant differences”.

Turning to `O=C(CO)[C@@H](O)[C@H](O)[C@H](O)[C@H](O)CF` [7d7FSh (2)], the “medium concentration leading to saturation of intracellular accumulation” value in series [3] (7 d old seedlings) was 130 µM. Besides, the “accumulation / import into Arabidopsis seedlings” value in series [3] (seedlings germinated on media with 7d7FSh (130 or 260 µM)) was “comparable range to 7dSh (1)”. Moreover, the “initially applied compound retrieved in the supernatant” value in the series on A. variabilis (after 24 h) is reported as “none”. Also, the “change of compound amount in supernatant” value in the series on A. variabilis was “best among all tested compounds”. For the same compound, in series [1], the “cell density (chlorophyll a content) compared to control” value is listed as “significantly reduced”, the “growth inhibition / bioactivity towards A. variabilis” value is “inhibited growth” and the “concentration at which an effect on growth was visible” value is 100 µM. Besides, the pIC50 in series [4] is 3.70. For the same compound, the “DAHP accumulation” value in series [2] is given as “significantly higher amounts; also recorded: significantly elevated compared to 7dSh (1)”. Moreover, in the series on A. thaliana seedlings, the “effect on seedling growth / root length” value was “significantly affected the growth and morphology; also recorded: inhibited growth”.

Turning to `C[C@@H]1O[C@](O)(CO)[C@@H](O)[C@H](O)[C@H]1O` [7dGh (5)], the “change of compound amount in supernatant” value in the series on A. variabilis is “slight decrease; also recorded: small decrease”. Moreover, the “growth inhibition / bioactivity towards A. variabilis” value in series [1] was “nor inhibitory impact on cell growth”. In series [4] (IC50 7dSh : IC50 derivative, same enzyme series), the “relative activity in relation to 7dSh (1) (ratio of IC50 values)” value was “≈ 0.3”. Also, the “DAHP accumulation” value in series [2] is recorded as “only very small amounts; also recorded: neither DAHP accumulation”. Also, the “effect on seedling growth / root length” value in the series with A. thaliana seedlings is on record as “no statistical significant differences”.

`C[C@@H](O)[C@@H](O)[C@@H](O)[C@H](O)C(=O)CO` [7dSh (1), 7‐deoxy‐sedoheptulose]: the “amount of initially applied substance detected in the supernatant” value in the series with A. variabilis (after 48 h, ESI-MS) is “about 50%”. Besides, in the series with fish, the cytotoxic effects entry is recorded as “little”. Moreover, the “cell density (chlorophyll a content) compared to control” value in series [1] is reported as “significantly reduced”. In series [1], the “concentration at which an effect on growth was visible” value is 5 µM. Moreover, the negative-log IC50 (pIC50) in series [4] (IC50, AtDHQS, series [b] enzyme preparation) was 4.07; in series [4] (IC50-value against isolated AtDHQS enzyme, range over both enzyme preparations), 3.84 to 4.07; in series [4] (IC50 of AtDHQS, approximate, as printed in discussion), about 4.00; in series [5] it was 4.63. Also, in series [2], the “DAHP accumulation” value is recorded as “significantly higher amounts”. Besides, in the series on A. thaliana seedlings, the “effect on seedling growth / root length” value was “significantly affected the growth and morphology”.

Turning to `O=C(CO)[C@@H](O)[C@H](O)[C@H](O)[C@H](O)CO` [Sedoheptulose, reference compound], the “inhibitory effect on AtDHQS” value in series [4] is recorded as “no inhibitory effect”. Moreover, the negative logarithm of the IC50 (pIC50) in series [4] (AtDHQS, series [a] enzyme preparation, 2.5 µM substrate, 2 nM enzyme, 29 °C) was under 3.00.
